Experimental data pooled from the literature.
Cell line: HeLa
Effect on: cell growth or viability
Method: MTT

| SMILES | conditions | endpoint | value |
| --- | --- | --- | --- |
| O=C(Nc1cccc([N+](=O)[O-])c1)c1ccco1 | – | IC50 | 637 µM |
| O=c1c(C=NNC(=S)Nc2ccccc2)coc2ccccc12 | 48 h | IC50 | 91.9 µM |
| Cc1cc(NC(=O)C=Cc2ccccc2)cc(-c2ccnc(N3CCOCC3)c2)c1 | 5 µM | inhibition | 16.2% |
| COc1ccc(COC[C@@](O)(CNCc2ccc(F)cc2)[C@@H]2CC[C@@H](C)C[C@H]2OCc2ccc(OC)cc2)cc1 | 30 µM, 72 h | inhibition | 99.1% |
| [NH2][Pt]([NH2])([Cl])[Cl] | 72 h | IC50 | 6.8 µM |
| O=C(C=Cc1ccccc1)Nc1cccc(-c2ccnc(N3CCC(CO)CC3)c2)c1 | 5 µM | inhibition | 73.1% |
| COc1cccc2c1C(=O)c1c(O)c3c(c(O)c1C2=O)C[C@@](O)(C(=O)CO)C[C@@H]3O[C@H]1C[C@H](N)[C@H](O)[C@H](C)O1 | – | GI50 | 4.21 µM |
| O=C(C=Cc1ccccc1)Nc1cc(-c2ccnc(N3CCC(O)CC3)c2)ccn1 | 72 h | IC50 | 0.0741 µM |
| C[C@@H]1CC[C@@H]([C@@](C)(O)Cn2cnc3ccccc32)[C@H](OCc2ccccc2)C1 | 30 µM, 72 h | inhibition | 86.3% |
| Cc1cccc(/C=C/C(=O)Nc2cc(-c3ccnc(N4CCOCC4)c3)ccn2)c1 | 5 µM | inhibition | 72% |
| COC(=O)COc1c(Cc2cc(C(C)(C)CC(C)(C)C)cc(-n3nc4ccccc4n3)c2OCC(=O)OC)cc(C(C)(C)CC(C)(C)C)cc1-n1nc2ccccc2n1 | – | GI50 | 8.12 µM |
| O=C(CCc1ccccc1)Nc1cc(-c2ccnc(N3CCC(O)CC3)c2)ccn1 | 5 µM | inhibition | 82.9% |
| C=C(COCc1ccc(F)cc1)[C@@H]1CC[C@@H](C)C[C@H]1OCc1ccc(F)cc1 | 10 µM, 72 h | inhibition | 32.8% |
| O=C(C=Cc1ccc(F)cc1)Nc1cc(-c2ccnc(N3CCC(O)CC3)c2)ccn1 | 5 µM | inhibition | 67.2% |
| COc1ccc(COC[C@@](O)(CNCc2ccccc2)[C@@H]2CC[C@@H](C)C[C@H]2OCc2ccc(OC)cc2)cc1 | 30 µM, 72 h | inhibition | 97.4% |
| C[C@H](CCC(=O)O)[C@H]1CC[C@H]2[C@@H]3CC[C@@H]4C[C@H](O)CC[C@]4(C)[C@H]3CC[C@]12C | 72 h | IC50 | 56 µM |
| O=C(Nc1cccc([N+](=O)[O-])c1)c1cccs1 | – | IC50 | 282 µM |
| C=C(COCc1ccc(OC)cc1)[C@@H]1CC[C@@H](C)C[C@H]1OCc1ccc(OC)cc1 | 30 µM, 72 h | inhibition | 60.6% |
